Consider 16 compounds from ChEMBL document CHEMBL1136836, “Aryloxy cyclohexyl imidazoles: a novel class of antileishmanial agents” (Bioorg Med Chem Lett, 2009).

Data set [1] in a line: Cytotoxicity against mouse J774A1 cells after 48 hrs by Geimsa staining method. The class given is cell-based, J774.A1. Put shortly: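 Mouse macrophage line J-774-A-1 used for the cytotoxicity read-out. CC50 is the concentration giving 50% inhibition of cell viability.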
Data set [2] in a line: (§1) Selectivity index, ratio of CC50 for mouse J774A1 cells to IC50 for Leishmania donovani intracellular amastigotes infected in mouse J774A1 cells. The data set is classed as functional, J774.A1. Put shortly: (§2)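 SI is based on CC50 in J-774-A-1 macrophages and IC50 in the antileishmanial assay.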
The subject of data set [3] is Leishmania donovani. The data set can be described thus: Antileishmanial activity against Leishmania donovani extracellular promastigotes at 10 ug/ml after 72 hrs by luciferase activity-based drug susceptibility assay. The class given is functional. Put shortly: (§3)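 Transgenic L. donovani promastigotes tested at various concentrations up to a maximum of 10 µg/ml, with sodium stibogluconate and pentamidine as reference drugs. IC50 derived by Probit analysis.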

The subject of data set [4] is Leishmania donovani. Put plainly: Antileishmanial activity against Leishmania donovani intracellular amastigotes infected in mouse J774A1 cells after 48 hrs by luciferase activity-based drug susceptibility assay. The class given is functional, organism-based. Conditions: for Activity: J774.A1; for IC50: J774.A1, 48 h. The method in brief: (§4)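 Intracellular amastigotes of transgenic L. donovani in mouse J-774-A-1 macrophages, exposed to a range of concentrations up to a maximum of 10 µg/ml. Sodium stibogluconate and pentamidine served as reference drugs. IC50 calculated by Probit analysis.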

Data set [5] deals with Leishmania donovani. Put plainly: Antileishmanial activity against Leishmania donovani extracellular promastigotes after 72 hrs by luciferase activity-based drug susceptibility assay. The data set is classed as functional, organism-based. The method in brief:
as §3

The test system of data set [6] is Leishmania donovani. The data set can be described thus: Antileishmanial activity against Leishmania donovani intracellular amastigotes infected in mouse J774A1 cells at 10 ug/ml after 48 hrs by luciferase activity-based drug susceptibility assay. The data set is classed as functional. Conditions: for inhibition at 10 µg/mL: J774.A1, 48 h. The method in brief:
as §4

For data set [7], the system named is Leishmania donovani. Put plainly: Antileishmanial activity against Leishmania donovani infected in hamster assessed as inhibition of parasite growth at 40 mg/kg, ip for 10 days. Conditions: 240 h, route intraperitoneal. The data set is classed as functional. The method in brief: (§5)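 L. donovani-infected hamster model. Dosing was intraperitoneal, 10 doses: test compounds at 50 mg/kg, sodium stibogluconate at 20 mg/kg, pentamidine at 40 mg/kg. Read-out is percent inhibition of parasites.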

In data set [8] the test system is Leishmania donovani. Put plainly: Antileishmanial activity against Leishmania donovani infected in hamster assessed as inhibition of parasite growth at 50 mg/kg, ip for 10 days. The data set is classed as functional. Conditions: 240 h, route intraperitoneal. Put shortly:
as §5

Data set [9] deals with J774.A1. Described as §1. The class given is functional. Put shortly: as §2
Data set [10] concerns Leishmania donovani. Put plainly: Antileishmanial activity against Leishmania donovani infected in hamster assessed as inhibition of parasite growth at 20 mg/kg, ip for 10 days. The class given is functional, organism-based. Also noted: dose 20 mg/kg. Put shortly: as §5

Converted amounts (≈) assume the structure as drawn. Bounds are passed on as bounds.

As to `O=[N+]([O-])c1ccc(OC2C(Cn3ccnc3)CCCC2Cn2ccnc2)c(C(F)(F)F)c1` (stereo not drawn), the CC50 (as a rule, the concentration giving 50% cytotoxicity) at 48 h in [1] stood at 14.4 µg/mL (≈ 32.1 µM). The “Ratio CC50/IC50” value in data set [2] turned out to be 24.557. Further, the inhibition at 10 µg/mL in data set [3] and in data set [6] was 100% throughout. Besides, the Activity result in [4] and in [5] was “Dose-dependent effect” throughout. Moreover, the IC50 (as a rule, the concentration needed to halve the response being measured) in [4] came to 0.588 µg/mL (≈ 1.31 µM); in data set [5] it was 6.72 µg/mL (≈ 15 µM).

As to `N=C(N)c1ccc(OCCCCCOc2ccc(C(=N)N)cc2)cc1` [PENTAMIDINE], in [1], it took 31.3 µg/mL (≈ 92 µM) to reach half-maximal cytotoxicity (CC50 at 48 h). In addition, in data set [2], the “Ratio CC50/IC50” value is listed as 2.58. Besides, the inhibition at 10 µg/mL in data set [3] and in [6] was 100% in each case. For the same compound, the Activity entry in data set [4] and in data set [5] was “Dose-dependent effect” each time. Moreover, the figures for the IC50 in data set [4] and in data set [5] were 12.1 µg/mL (≈ 35.6 µM) and 0.643 µg/mL (≈ 1.89 µM), respectively. In addition, the inhibition in vivo (as a rule, the relative decrease from the control value, in per cent) at 40 mg/kg in data set [7] worked out at 92%.

Compound `FC(F)(F)c1ccc(OC2C(n3ccnc3)CCCC2n2ccnc2)cc1` (stereo not drawn) displayed a CC50 at 48 h in [1] of 96.4 µg/mL (≈ 256 µM). For the same compound, the “Ratio CC50/IC50” value in data set [2] was 32.143. The inhibition at 10 µg/mL in data set [3] and in [6] was 100% throughout. For the same compound, the Activity result in data set [4] and in [5] was “Dose-dependent effect” each time. Further, the IC50 worked out at 3 µg/mL (≈ 7.97 µM) in [4] and 2.06 µg/mL (≈ 5.47 µM) in data set [5]. For the same compound, in data set [8], the inhibition in vivo at 50 mg/kg was determined as 36.8%.

In data set [1], `FC(F)(F)c1ccc(OC2C(Cn3ccnc3)CCCC2Cn2ccnc2)cc1` (stereo not drawn) came in with a CC50 at 48 h of 94.5 µg/mL (≈ 234 µM). Also, the “Ratio CC50/IC50” value in data set [2] is reported as 83.6. For the same compound, the inhibition at 10 µg/mL in [3] and in data set [6] was 100% throughout. For the same compound, the Activity entry in data set [4] and in [5] was “Dose-dependent effect” throughout. The IC50 in data set [4] is 1.13 µg/mL (≈ 2.79 µM); in data set [5], 3.28 µg/mL (≈ 8.12 µM). For the same compound, the inhibition in vivo at 50 mg/kg in data set [8] was 51%.

Take `O=[N+]([O-])c1ccc(O[C@H]2CCCC[C@@H]2Cn2ccnc2)c(F)c1`: the CC50 at 48 h in [1] is more than 100 µg/mL. The “Ratio CC50/IC50” value in data set [2] is more than 140.84. For the same compound, the inhibition at 10 µg/mL in [3] and in data set [6] was 100% in each case. The Activity entry in [4] and in data set [5] was “Dose-dependent effect” each time. For the same compound, the IC50 in [4] is 0.71 µg/mL (≈ 2.22 µM); in data set [5], 1.08 µg/mL (≈ 3.38 µM). Besides, in data set [8], the inhibition in vivo at 50 mg/kg turned out to be 55.4%.

The compound `O=[N+]([O-])c1ccc(OC2C(Cn3ccnc3)CCCC2Cn2ccnc2)cc1` (stereo not drawn) came in with a CC50 at 48 h in data set [1] of 73.9 µg/mL (≈ 194 µM). Besides, the “Ratio CC50/IC50” value in data set [2] is given as 37.51. Further, the inhibition at 10 µg/mL in [3] and in data set [6] was 100% in each case. The Activity entry in data set [4] and in [5] was “Dose-dependent effect” in each case. In addition, the IC50 was 1.97 µg/mL (≈ 5.16 µM) in data set [4] and 5.52 µg/mL (≈ 14.5 µM) in data set [5]. Moreover, the inhibition in vivo at 50 mg/kg in data set [8] is 52%.

`O=[N+]([O-])c1ccc(OC2C(n3ccnc3)CCCC2n2ccnc2)c(F)c1` (stereo not drawn) came in with a CC50 at 48 h in data set [1] of 90.6 µg/mL (≈ 244 µM). In addition, the “Ratio CC50/IC50” value in data set [2] turned out to be 30. Further, the inhibition at 10 µg/mL in data set [3] and in [6] was 100% each time. The Activity result in data set [4] and in data set [5] was “Dose-dependent effect” in each case. Further, the IC50 in data set [4] was found to be 3.02 µg/mL (≈ 8.13 µM); in [5] it was 6.13 µg/mL (≈ 16.5 µM). For the same compound, the inhibition in vivo at 50 mg/kg in data set [8] was determined as 56.7%.

`O=[N+]([O-])c1ccc(O[C@H]2CCCC[C@@H]2Cn2ccnc2)cc1`: in data set [1], the CC50 at 48 h stood at 44.6 µg/mL (≈ 148 µM). Besides, in [2], the “Ratio CC50/IC50” value amounted to 9.757. The inhibition at 10 µg/mL in data set [3] and in data set [6] was 100% throughout. The Activity result in data set [4] and in [5] was “Dose-dependent effect” in each case. Also, the IC50 is 4.57 µg/mL (≈ 15.2 µM) in [4] and 0.82 µg/mL (≈ 2.72 µM) in [5].

For `FC(F)(F)c1ccc(O[C@H]2CCCC[C@@H]2Cn2ccnc2)cc1`, in data set [1], it took 35.6 µg/mL (≈ 110 µM) to reach half-maximal cytotoxicity (CC50 at 48 h). Further, in data set [2], the “Ratio CC50/IC50” value is 9.292. In addition, the inhibition at 10 µg/mL in [3] and in [6] was 100% each time. Further, the Activity result in data set [4] and in [5] was “Dose-dependent effect” in each case. Moreover, the IC50 in [4] turned out to be 3.83 µg/mL (≈ 11.8 µM); in data set [5], 0.81 µg/mL (≈ 2.5 µM).

Turning to “D-gluconic acid 2,4:2',4'-O-[oxybis(oxidostibylidyne)]bis-trisodium salt nonahydrate”, the Ratio CC50/IC50 in data set [9] came out at 6.38. Besides, the inhibition (usually the percentage by which the read-out fell short of the control) in data set [3] amounted to 100%; in data set [10], 84.1%; in [6] (J774.A1) it was 100%. Further, the Activity entry in [4] and in data set [5] was “Dose-dependent effect” throughout.

On to `O=[N+]([O-])c1ccccc1OC1C(Cn2ccnc2)CCCC1Cn1ccnc1` (stereo not drawn), for which the CC50 at 48 h in data set [1] turned out to be 69.4 µg/mL (≈ 182 µM). In data set [2], the “Ratio CC50/IC50” value was found to be 28.47. The inhibition at 10 µg/mL in [3] and in [6] was 100% in each case. The Activity entry in data set [4] and in data set [5] was “Dose-dependent effect” each time. The results for the IC50 in data set [4] and in data set [5] were 2.44 µg/mL (≈ 6.39 µM) and 9.57 µg/mL (≈ 25.1 µM), respectively.

`O=[N+]([O-])c1ccc(O[C@H]2CCCC[C@@H]2Cn2ccnc2)c(C(F)(F)F)c1` registered a CC50 at 48 h in [1] of 13.8 µg/mL (≈ 37.5 µM). Besides, the “Ratio CC50/IC50” value in [2] was found to be 6.49. Also, the inhibition at 10 µg/mL in data set [3] and in [6] was 100% in each case. Also, the Activity entry in data set [4] and in data set [5] was “Dose-dependent effect” in each case. For the same compound, the results for the IC50 in [4] and in [5] were 2.13 µg/mL (≈ 5.77 µM) and 2.37 µg/mL (≈ 6.42 µM), respectively.

For the compound `OC1C(Cn2ccnc2)CCCC1Cn1ccnc1` (stereo not drawn), the CC50 at 48 h in data set [1] is more than 100 µg/mL. In addition, in data set [2], the “Ratio CC50/IC50” value was more than 9.28. Further, the inhibition at 10 µg/mL in data set [3] and in data set [6] was 100% in each case. The Activity entry in data set [4] and in data set [5] was “Dose-dependent effect” throughout. Also, the IC50 amounted to 10.8 µg/mL (≈ 41.4 µM) in [4] and 9.4 µg/mL (≈ 36.1 µM) in [5].

In data set [1], `O=[N+]([O-])c1ccc(OC2C(Cn3ccnc3)CCCC2Cn2ccnc2)c(F)c1` (stereo not drawn) showed a CC50 at 48 h of 39.4 µg/mL (≈ 98.6 µM). For the same compound, the “Ratio CC50/IC50” value in data set [2] is on record as 33.64. Also, the inhibition at 10 µg/mL in data set [3] and in data set [6] was 100% each time. Besides, the Activity entry in [4] and in data set [5] was “Dose-dependent effect” throughout. In addition, the figures for the IC50 in [4] and in data set [5] were 1.17 µg/mL (≈ 2.93 µM) and 3.57 µg/mL (≈ 8.94 µM), respectively. Further, the inhibition in vivo at 50 mg/kg in [8] was found to be 77.9%.

Take `O=[N+]([O-])c1ccc(OC2C(n3ccnc3)CCCC2n2ccnc2)cc1` (stereo not drawn): in data set [1], the CC50 at 48 h is more than 100 µg/mL. In addition, the “Ratio CC50/IC50” value in data set [2] is more than 11.4. Further, the inhibition at 10 µg/mL in data set [3] and in data set [6] was 100% throughout. Further, the Activity entry in data set [4] and in [5] was “Dose-dependent effect” throughout. Also, the results for the IC50 in [4] and in data set [5] were 8.76 µg/mL (≈ 24.8 µM) and 4.67 µg/mL (≈ 13.2 µM), respectively.

With `O=[N+]([O-])c1ccccc1O[C@H]1CCCC[C@@H]1Cn1ccnc1`, the CC50 at 48 h in [1] amounted to 63.1 µg/mL (≈ 209 µM). Further, the “Ratio CC50/IC50” value in [2] was found to be 9.39. Further, the inhibition at 10 µg/mL in data set [3] and in data set [6] was 100% each time. Also, the Activity entry in data set [4] and in [5] was “Dose-dependent effect” throughout. Moreover, the figures for the IC50 in data set [4] and in data set [5] were 6.72 µg/mL (≈ 22.3 µM) and 4.23 µg/mL (≈ 14 µM), respectively.
